Measured values as given in ChEMBL document CHEMBL1944532, “Synthesis and evaluation of anticancer activity of some novel 6-aryl-2-(p-sulfamylphenyl)-pyridazin-3(2H)-ones” (Eur J Med Chem, 2012).
Calls of active or inactive are those of the source. The calls are words filed in the database; no cut-off is given here.

How the values were obtained:
RPMI-8226 = assay: Cytotoxicity against human RPMI8226 cells assessed as cell growth at 10 uM after 48 hrs by SRB assay; assay type: functional; settings: RPMI-8226, 48 h, read-out: Activity
Summary of the method: (§1)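 NCI primary single-dose screen at 10^-5 M against the full panel of about 60 human tumor cell lines. Cells were in RPMI-1640 with 5% fetal calf serum and 2 mM L-glutamine and preincubated 24 h. Compound was given in DMSO with 48 h exposure. Growth was estimated by sulforhodamine B protein assay.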

EKVX = assay: Cytotoxicity against human EKVX cells after 48 hrs by SRB assay; assay type: functional
Summary of the method: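 NCI ~60-line panel in RPMI-1640 with 5% fetal calf serum and 2 mM L-glutamine, pre-incubated 24 h. Compound in DMSO tested at five 10-fold concentrations (10^-4 to 10^-8 M) with 48 h continuous exposure. Growth measured by sulforhodamine B protein assay. GI50 (50% net growth inhibition), TGI (total inhibition) and LC50 (50% net cell death) derived from dose-response.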

HCT-15 = assay: Cytotoxicity against human HCT15 cells assessed as cell growth at 10 uM after 48 hrs by SRB assay; assay type: functional; settings: HCT-15, 48 h, read-out: Activity
Summary of the method: (§2)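 NCI primary single-dose screen at 10^-5 M against the ~60 human tumour cell line panel. Cells grown in RPMI-1640 with 5% fetal calf serum and 2 mM L-glutamine and pre-incubated 24 h before compound addition. Compound added from DMSO solution with 48 h exposure. Growth read by sulforhodamine B protein staining.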

SN12C = assay: Cytotoxicity against human SN12C cells assessed as cell growth at 10 uM after 48 hrs by SRB assay; assay type: functional; settings: read-out: Activity
Summary of the method: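 NCI primary one-dose screen at 10^-5 M against the full panel of about 60 human tumour cell lines, run to the NCI Drug Evaluation Branch protocol.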

786-0 = assay: Cytotoxicity against human 786-0 cells assessed as cell growth at 10 uM after 48 hrs by SRB assay; assay type: functional; settings: 786-0, 48 h, read-out: Activity; summary of the method: as §2
MDA-MB-435 = assay: Cytotoxicity against human MDA-MB-435 cells assessed as cell growth at 10 uM after 48 hrs by SRB assay; assay type: functional; settings: MDA-MB-435, 48 h, read-out: Activity; summary of the method: as §1
NCI-H522 = assay: Cytotoxicity against human NCI-H522 cells assessed as cell growth at 10 uM after 48 hrs by SRB assay; assay type: functional; settings: NCI-H522, 48 h, read-out: Activity; summary of the method: as §1
OVCAR-5 = assay: Cytotoxicity against human OVCAR5 cells after 48 hrs by SRB assay; assay type: functional; settings: OVCAR-5, 48 h
Summary of the method: (§3)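 NCI five-dose screen on the ~60-line human tumor panel. Cells grown in RPMI-1640 with 5% fetal calf serum and 2 mM L-glutamine, seeded at line-dependent density and preincubated 24 h. Compound added from DMSO at 10-fold dilutions from 10^-4 to 10^-8 M, continuous exposure 48 h. Growth read by sulforhodamine B protein stain. GI50, TGI and LC50 derived per line.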

M14 = assay: Cytotoxicity against human M14 cells after 48 hrs by SRB assay; assay type: functional; settings: M14, 48 h; summary of the method: as §3
SF-539 = assay: Cytotoxicity against human SF539 cells assessed as cell growth at 10 uM after 48 hrs by SRB assay; assay type: functional; settings: SF-539, 48 h, read-out: Activity; summary of the method: as §1
BT-549 = assay: Cytotoxicity against human BT549 cells assessed as cell growth at 10 uM after 48 hrs by SRB assay; assay type: functional; settings: BT-549, 48 h, read-out: Activity; summary of the method: as §2
[1] = Toxicity in ip dosed athymic nude mouse assessed as lethality after 2 weeks; assay type: organism-based; settings: in vivo
Summary of the method: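 Maximum tolerated dose determination in athymic nude mice. Single ip injection of 400, 200 or 100 mg/kg, one mouse per dose. Compound solubilized in DMSO. Feed and water ad libitum. Mice observed 2 weeks for body weight loss, lethality and other toxicity signs; sacrificed if weight loss exceeds 20%.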

HT-29 = assay: Cytotoxicity against human HT-29 cells assessed as cell growth at 10 uM after 48 hrs by SRB assay; assay type: functional; settings: HT-29, 48 h, read-out: Activity; summary of the method: as §2
LOX IMVI = assay: Antitumor activity against human LOXIMVI cells implanted in mouse dosed qd for 4 days by formazan dye-based hollow fiber assay; assay type: functional, organism-based
Summary of the method: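 Cells grown inside polyvinylidene fluoride hollow fibers; each line implanted into both intraperitoneal and subcutaneous compartments in mice. Compound given ip at two doses on a QD x 4 schedule. Fibers then recovered and viable cell mass measured by formazan dye conversion. Scored 2 per dose giving ≥50% reduction in viable cell mass (%T/C 50).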

KM12 = assay: Cytotoxicity against human KM12 cells assessed as cell growth at 10 uM after 48 hrs by SRB assay; assay type: functional; settings: KM12, 48 h, read-out: Activity; summary of the method: as §1

CCc1ccc(-c2ccc(=O)n(-c3ccc(S(N)(=O)=O)cc3)n2)cc1
growth at 10 µM (RPMI-8226): -29.9%
LC50 (50% net cell death) (EKVX): > 100 µM
GI50 (EKVX; read-out: GI50): 2790 nM
GI50 (EKVX; read-out: pGI50 (converted)): 2820 nM
TGI (EKVX; read-out: pTGI): > 100 µM
growth at 10 µM (HCT-15): 29.7%
growth at 10 µM (SN12C): 58.4%
growth at 10 µM (786-0): 50%
growth at 10 µM (MDA-MB-435): -17.9%
growth at 10 µM (NCI-H522): -33.6%
LC50 (OVCAR-5): > 100 µM
GI50 (OVCAR-5; read-out: GI50): 41.4 µM
GI50 (OVCAR-5; read-out: pGI50 (converted)): 41.7 µM
TGI (OVCAR-5; read-out: pTGI): > 100 µM
LC50 (M14): > 100 µM
GI50 (M14; read-out: GI50): 335 nM
GI50 (M14; read-out: pGI50 (converted)): 339 nM
TGI (M14; read-out: pTGI (converted)): 4.9 µM
growth at 10 µM (SF-539): 43.6%
growth at 10 µM (BT-549): 7.69%
MTD at 336 h [1]: 400 mg/kg
growth at 10 µM (HT-29): 11.8%
Activity (LOX IMVI): inactive
growth at 10 µM (KM12): 13.6%
